In brackets after ≈: the same amount, converted by molar mass.
Assays:
[1] = system: Plasmodium falciparum; assay: In vitro antimalarial activity against Plasmodium falciparum W-2 Indochina; type: functional, organism-based
Procedure, shortened: (§1)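 [³H]hypoxanthine uptake assay. Compound was dissolved in DMSO and 70% ethanol, diluted in RPMI 1640 with 10% human plasma, then tested over (1.56-100) × 10⁻⁹ M. Parasites (0.5% parasitemia, 1% hematocrit) were incubated 24 h with compound, then [³H]hypoxanthine was added and incubation continued 18 h. Cells were harvested and counted by scintillation. IC50 came from nonlinear regression of concentration-response data.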

[2] = system: Plasmodium falciparum; assay: In vitro antimalarial activity against Plasmodium falciparum D6 (Sierra Leone); type: functional, organism-based; procedure, shortened: as §1
[3] = system: Plasmodium berghei; assay: Cures in Plasmodium berghei infected mice (Mus musculus) after 3 days at 80 mg/kg; cured 1 of 5; type: functional
[4] = system: Plasmodium berghei; assay: Increased mean survival time (>12-14 days) in Plasmodium berghei infected mice (Mus musculus) after 3days at 20 mg/kg; active in 2 of 5; type: functional
[5] = system: Plasmodium berghei; assay: Increased mean survival time (>12-14 days) in P berghei infected mice (Mus musculus) after 3 days at 80 mg/kg; active in 3 of 5; type: functional
[6] = system: Plasmodium berghei; assay: Cures in Plasmodium berghei infected mice (Mus musculus) after 3 days at 320 mg/kg; cured 5 of 5; type: functional
[7] = system: Plasmodium berghei; assay: Cures in Plasmodium berghei infected mice (Mus musculus) after 3 days at 20 mg/kg; cured 0 of 5; type: functional
[8] = system: Plasmodium berghei; assay: Cures in Plasmodium berghei infected mice (Mus musculus) after 3 days at 80 mg/kg; […]; type: functional
[9] = system: Plasmodium berghei; assay: Cures in Plasmodium berghei infected mice (Mus musculus) after 3 days at 20 mg/kg; cured 1 of 5; type: functional
[10] = system: Plasmodium berghei; assay: Increased mean survival time (>12-14 days) in Plasmodium berghei infected mice (Mus musculus) after 3 days at 20 mg/kg; active in 4 of /5; type: functional
[11] = system: Plasmodium berghei; assay: Cures in Plasmodium berghei infected mice (Mus musculus) after 3 days at 320 mg/kg; cured 3 of 5; type: functional
[12] = system: Plasmodium berghei; assay: Increased mean survival time (>12-14 days) in P berghei infected mice (Mus musculus) after 3 days at 80 mg/kg; active in 5 of 5; type: functional
[13] = system: Plasmodium berghei; assay: Cures in Plasmodium berghei infected mice (Mus musculus) after 3 days at 80 mg/kg; cured 0 of 5; type: functional
[14] = system: Plasmodium berghei; assay: Cures in Plasmodium berghei infected mice (Mus musculus) after 3 days at 80 mg/kg; cured 2 of 5; type: functional
[15] = system: Plasmodium berghei; assay: Increase in mean survival time (>12-14 days) in Plasmodium berghei infected mice (Mus musculus) after 3 days at 80 mg/kg; active in 1 of 5; type: functional
[16] = system: Plasmodium berghei; assay: Increased mean survival time (>12-14 days) in Plasmodium berghei infected mice (Mus musculus) after 3 days at 80 mg/kg; active in 1 of 5; type: functional
[17] = system: Plasmodium berghei; assay: Cures in Plasmodium berghei infected mice (Mus musculus) after 3 days at 640 mg/kg; cured 4 of 5; type: functional
[18] = system: Plasmodium berghei; assay: Cures in Plasmodium berghei infected mice (Mus musculus) after 3 days at 160 mg/kg; cured 1 of 5; type: functional
[19] = system: Plasmodium berghei; assay: Cures in Plasmodium berghei infected mice (Mus musculus) after 3 days at 640 mg/kg; cured 5 of 5; type: functional
[20] = system: Plasmodium berghei; assay: Cures in Plasmodium berghei infected mice (Mus musculus) after 3 days at 160 mg/kg; cured 5 of 5; type: functional

C[C@H]1[C@@H](OC[C@H](C)C(=O)O)O[C@@H]2O[C@@]3(C)CC[C@H]4[C@H](C)CC[C@@H]1[C@@]24OO3
IC50 [1]: 8.33 ng/mL (≈ 22.5 nM)
IC50 [2]: 28.7 ng/mL (≈ 77.5 nM)

COC(=O)C[C@@H](C)O[C@H]1O[C@@H]2O[C@@]3(C)CC[C@H]4[C@H](C)CC[C@@H]([C@H]1C)[C@@]24OO3
IC50 [1]: 0.071 ng/mL (≈ 0.185 nM)
IC50 [2]: 0.44 ng/mL (≈ 1.14 nM)

C[C@H]1[C@@H](O[C@@H](C)CC(=O)O)O[C@@H]2O[C@@]3(C)CC[C@H]4[C@H](C)CC[C@@H]1[C@@]24OO3
IC50 [1]: 7.43 ng/mL (≈ 20.1 nM)
IC50 [2]: 15 ng/mL (≈ 40.6 nM)

COC(=O)[C@@H](C)CO[C@H]1O[C@@H]2O[C@@]3(C)CC[C@H]4[C@H](C)CC[C@@H]([C@H]1C)[C@@]24OO3
IC50 [1]: 0.015 ng/mL (≈ 0.039 nM)
IC50 [2]: 0.36 ng/mL (≈ 0.936 nM)

COC(=O)[C@H](C)CO[C@H]1O[C@@H]2O[C@@]3(C)CC[C@H]4[C@H](C)CC[C@@H]([C@H]1C)[C@@]24OO3
IC50 [1]: 0.057 ng/mL (≈ 0.148 nM)
No. of mice cured [3]: 1
No. of mice survived [4]: 2
No. of mice survived [5]: 3
No. of mice cured [6]: 5
No. of mice cured [7]: 0
IC50 [2]: 2.15 ng/mL (≈ 5.59 nM)

COC(=O)C[C@H](C)O[C@H]1O[C@@H]2O[C@@]3(C)CC[C@H]4[C@H](C)CC[C@@H]([C@H]1C)[C@@]24OO3
No. of mice cured [8]: 5
No. of mice cured [9]: 1
IC50 [1]: 0.48 ng/mL (≈ 1.25 nM)
No. of mice survived [10]: 4
No. of mice cured [6]: 5
IC50 [2]: 1.91 ng/mL (≈ 4.97 nM)

C[C@H]1[C@@H](OC[C@@H](C)C(=O)O)O[C@@H]2O[C@@]3(C)CC[C@H]4[C@H](C)CC[C@@H]1[C@@]24OO3
IC50 [1]: 5.32 ng/mL (≈ 14.4 nM)
IC50 [2]: 22.2 ng/mL (≈ 60 nM)

C[C@H]1[C@@H](O[C@H](C)CC(=O)O)O[C@@H]2O[C@@]3(C)CC[C@H]4[C@H](C)CC[C@@H]1[C@@]24OO3
IC50 [1]: 4.42 ng/mL (≈ 11.9 nM)
IC50 [2]: 36.5 ng/mL (≈ 98.4 nM)

C[C@H]1[C@@H](OCC23CC4CC(CC(C4)C2)C3)O[C@@H]2O[C@@]3(C)CC[C@H]4[C@H](C)CC[C@@H]1[C@@]24OO3
No. of mice cured [11]: 3
IC50 [1]: 2.11 ng/mL (≈ 4.88 nM)
No. of mice survived [12]: 5
No. of mice cured [7]: 0
IC50 [2]: 2.7 ng/mL (≈ 6.24 nM)
No. of mice cured [13]: 0

CC1=CO[C@@H]2O[C@]3(C)CC[C@H]4[C@H](C)CC[C@@H]1[C@@]24OO3 [ANHYDRODIHYDROARTEMISININ]
No. of mice cured [14]: 2
No. of mice survived [8]: 2
IC50 [1]: 0.43 ng/mL (≈ 1.61 nM)
No. of mice survived [15]: 1
No. of mice survived [16]: 1
IC50 [2]: 0.83 ng/mL (≈ 3.12 nM)
No. of mice cured [17]: 4
No. of mice cured [18]: 1

C[C@@H]1CC[C@H]2[C@@H](C)C(=O)O[C@@H]3O[C@@]4(C)CC[C@@H]1[C@]32OO4 [ARTEMISININ]
No. of mice cured [14]: 2
IC50 [1]: 2.6 ng/mL (≈ 9.21 nM)
No. of mice survived [4]: 2
No. of mice cured [19]: 5
No. of mice cured [20]: 5
No. of mice survived [5]: 3
No. of mice cured [7]: 0
IC50 [2]: 2.35 ng/mL (≈ 8.32 nM)

C=C[C@H]1CN2CC[C@H]1C[C@H]2[C@H](O)c1ccnc2ccc(OC)cc12 [QUININE]
IC50 [1]: 59 ng/mL (≈ 182 nM)
IC50 [2]: 3.61 ng/mL (≈ 11.1 nM)

From ChEMBL document CHEMBL1124486, “Antimalarial activity of new water-soluble dihydroartemisinin derivatives. 2. Stereospecificity of the ether side chain” (J Med Chem, 1989)
